Experimental findings from ChEMBL document CHEMBL3421547, “Novel myricetin derivatives: Design, synthesis and anticancer activity” (Eur J Med Chem, 2015) are described below.

Active and inactive are the calls of the source. The rule behind the calls is not given here.

The subject of one experiment is MGC-803. Briefly: Cytotoxicity against human MGC803 cells after 48 hrs by MTT assay. The settings on record: MGC-803, 48 h. A general note: Tetrazolium assays rely on reduction of a dye to a coloured formazan, in cell work by metabolically active cells.
In experiment [1] the test system is MDA-MB-231. Briefly: Cytotoxicity against human MDA-MB-231 cells after 48 hrs by MTT assay. The following applies: MDA-MB-231, 48 h.
Experiment [2] deals with Telomerase reverse transcriptase (Homo sapiens, UniProt O14746). Briefly: Inhibition of telomerase in human MDA-MB-231 cells after 24 hrs by TRAP-PCR-ELISA. It counts as cell-based. In a few lines: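 MDA-MB-231 cells grown in DMEM with 10% FBS plus penicillin/streptomycin, 5 × 10^4 seeded in T25 flasks and allowed to adhere. Treated 24 h at 60, 20, 6.67, 2.22, 0.74, 0.25 and 0.082, with staurosporine included. Lysed in RIPA 30 min on ice, supernatant taken after 12,000 g spin at 4 °C. Telomerase read by TRAP-PCR-ELISA kit at 490 nm; mean ± SD.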
For orientation: ELISA stands for enzyme-linked immunosorbent assay.

A further experiment deals with SGC-7901. Briefly: Cytotoxicity against human SGC7901 cells after 48 hrs by MTT assay. The following applies: SGC-7901, 48 h.
Another experiment concerns Bcap37. Briefly: Cytotoxicity against human Bcap37 cells after 48 hrs by MTT assay. The settings on record: Bcap37, 48 h.
In experiment [3] the test system is MDA-MB-231. Briefly: Down regulation of TERT protein expression in human MDA-MB-231 cells at 1 uM after 48 hrs by Western blotting analysis. Format: functional, cell-based. In a few lines:
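MDA-MB-231 cells treated 48 h, with AZT (3.0 mmol/L) as reference. Cells lysed in RIPA and protein measured by BCA; 30 or 50 total protein run on SDS-PAGE and blotted to PVDF. Primary antibodies applied 1 h in TBS/Tween-20 with 3% Marvel (anti-TERT 1:500, β-actin loading control). HRP secondaries, ECL detection.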
On the technique in general: A western blot detects proteins with antibodies after separation by electrophoresis.

The test system of experiment [4] is MDA-MB-231. The experiment can be described thus: Down regulation of p65 protein expression in human MDA-MB-231 cells at 1 uM after 48 hrs by Western blotting analysis. It counts as functional, cell-based.
For experiment [5], the system named is MDA-MB-231. Briefly: Antiproliferative activity against human MDA-MB-231 cells assessed as cell distortion at 1 to 10 uM after 24 to 72 hrs by inverted microscopic analysis. It counts as functional, cell-based. An outline of the steps: (§1)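 MDA-MB-231 seeded at 3 × 10^4 cells/mL in DMEM with 10% FBS and grown 24 h at 37 °C, 5% CO2. Compounds in DMSO added (final DMSO ≤0.1%) at 1 and 10 concentrations for 24, 48 and 72 h. Morphology observed by inverted microscope and photographed in randomly chosen fields.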

Experiment [6] concerns MDA-MB-231. Briefly: Cell cycle arrest in human MDA-MB-231 cells assessed as accumulation at G0/G1 phase at 1 uM after 48 hrs by flow cytometry (reference value: 40.5 +/- 0.38%). Format: functional.
The subject of experiment [7] is MDA-MB-231. The experiment can be described thus: Cell cycle arrest in human MDA-MB-231 cells assessed as accumulation at S phase at 1 uM after 48 hrs by flow cytometry (reference value: 34.6 +/- 0.31%). It counts as functional.
The subject of experiment [8] is MDA-MB-231. The experiment can be described thus: Cell cycle arrest in human MDA-MB-231 cells assessed as accumulation at G2 phase at 1 uM after 48 hrs by flow cytometry (reference value: 34.6 +/- 0.31%). It counts as functional.
Experiment [9] concerns MDA-MB-231. The experiment can be described thus: Antiproliferative activity against human MDA-MB-231 cells assessed as breaking and crack at 1 to 10 uM after 24 to 72 hrs by inverted microscopic analysis. It counts as functional, cell-based. In a few lines:
as §1

Chain of Telomerase reverse transcriptase (O14746 whole entry): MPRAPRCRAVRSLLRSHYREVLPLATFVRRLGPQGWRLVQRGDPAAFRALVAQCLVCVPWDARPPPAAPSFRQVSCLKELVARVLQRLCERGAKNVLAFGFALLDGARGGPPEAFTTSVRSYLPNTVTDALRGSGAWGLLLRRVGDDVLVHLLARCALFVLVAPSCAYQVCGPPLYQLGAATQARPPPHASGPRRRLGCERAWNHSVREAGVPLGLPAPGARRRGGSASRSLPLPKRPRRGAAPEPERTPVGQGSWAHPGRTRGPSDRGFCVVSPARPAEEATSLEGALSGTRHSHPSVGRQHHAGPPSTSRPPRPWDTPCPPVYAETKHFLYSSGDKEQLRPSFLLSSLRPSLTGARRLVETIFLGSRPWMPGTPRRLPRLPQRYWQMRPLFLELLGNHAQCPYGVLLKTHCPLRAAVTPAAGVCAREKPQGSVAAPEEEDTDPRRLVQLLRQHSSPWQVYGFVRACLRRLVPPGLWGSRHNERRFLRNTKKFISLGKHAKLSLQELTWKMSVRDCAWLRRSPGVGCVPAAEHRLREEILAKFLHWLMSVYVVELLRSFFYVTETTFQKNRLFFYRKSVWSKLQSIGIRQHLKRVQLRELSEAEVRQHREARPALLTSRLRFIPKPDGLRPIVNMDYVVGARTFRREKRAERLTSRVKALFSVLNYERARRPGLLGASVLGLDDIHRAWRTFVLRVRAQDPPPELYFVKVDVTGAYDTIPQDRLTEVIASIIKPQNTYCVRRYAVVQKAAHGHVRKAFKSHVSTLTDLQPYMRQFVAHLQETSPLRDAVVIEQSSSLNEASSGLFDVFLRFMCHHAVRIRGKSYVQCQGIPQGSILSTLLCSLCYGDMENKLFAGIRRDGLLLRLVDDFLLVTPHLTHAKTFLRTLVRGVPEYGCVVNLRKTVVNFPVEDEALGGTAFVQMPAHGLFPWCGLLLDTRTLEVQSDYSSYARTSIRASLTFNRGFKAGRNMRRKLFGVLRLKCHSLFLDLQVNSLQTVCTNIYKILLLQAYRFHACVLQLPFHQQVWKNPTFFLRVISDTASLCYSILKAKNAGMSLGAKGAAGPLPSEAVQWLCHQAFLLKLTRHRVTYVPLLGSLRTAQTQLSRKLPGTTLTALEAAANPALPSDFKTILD

As a reminder, the IC50 is the midpoint of a concentration-inhibition curve. As to `COc1cc(OC)c2c(=O)c(OCCCCN3CCCCC3)c(-c3cc(OC)c(OC)c(OC)c3)oc2c1`, the IC50 in the experiment with MGC-803 came out at 26.8 µM; in the experiment on MDA-MB-231 [1], 3.03 µM; in [2], 2 µM; in the experiment with SGC-7901, 6.08 µM; in the experiment on Bcap37, 2.62 µM.
In the case of `COc1cc(OC)c2c(=O)c(OCCCCN3CCCC3)c(-c3cc(OC)c(OC)c(OC)c3)oc2c1`, the IC50 was determined as 18.6 µM in the experiment with MGC-803, 10.4 µM with MDA-MB-231 [1], 26.8 µM with SGC-7901 and 18 µM with Bcap37.
`COc1cc(OC)c2c(=O)c(OCCCN3CCCC3)c(-c3cc(OC)c(OC)c(OC)c3)oc2c1`: the values for the IC50 (in the experiment on MGC-803; in [2]) were 32.1 µM and 28.9 µM, respectively.
`COc1cc(OC)c2c(=O)c(OCC(=O)N/N=C/c3ccc(C)cc3)c(-c3cc(OC)c(OC)c(OC)c3)oc2c1`: the IC50 in the experiment on MGC-803 was 3.51 µM; in the experiment on MDA-MB-231 [1], 4.57 µM; in the experiment with SGC-7901, 10.1 µM; with Bcap37, 5.17 µM.
Regarding `CCN(CC)CCCCOc1c(-c2cc(OC)c(OC)c(OC)c2)oc2cc(OC)cc(OC)c2c1=O`, the IC50 is 13 µM with MDA-MB-231 [1] and 40.3 µM in experiment [2].
For `COc1cc(OC)c2c(=O)c(OCCCN3CCN(C)CC3)c(-c3cc(OC)c(OC)c(OC)c3)oc2c1`, the IC50 in the experiment with MDA-MB-231 [1] came to 30.1 µM; in experiment [2] it was 19.7 µM; in the experiment on Bcap37, 38 µM.
Take `COc1cc(OC)c2c(=O)c(OCCCCN3CCOCC3)c(-c3cc(OC)c(OC)c(OC)c3)oc2c1`: the concentration for half-maximal inhibition (IC50) was determined as 20.6 µM in the experiment on MGC-803, 4.17 µM in the experiment with MDA-MB-231 [1], 12.5 µM in the experiment with SGC-7901 and 5.24 µM with Bcap37.
Taken in the same sequence, the figures for `COc1cc(OC)c2c(=O)c(OCCCCN3CCN(C)CC3)c(-c3cc(OC)c(OC)c(OC)c3)oc2c1` were 12.2 µM, 3.87 µM, 6.95 µM and 4.17 µM.
On the same counts, the results for `COc1cc(OC)c2c(=O)c(OCC(=O)N/N=C/c3ccc[nH]3)c(-c3cc(OC)c(OC)c(OC)c3)oc2c1` are 5.61 µM, 3.75 µM, 8.73 µM and 7 µM.
On the same counts, the results for `COc1cc(OC)c2c(=O)c(OCCCN3CCOCC3)c(-c3cc(OC)c(OC)c(OC)c3)oc2c1` are 21 µM, 2.9 µM, 11.2 µM and 4.68 µM.
In the case of `COc1cc(OC)c2c(=O)c(OCC(=O)N/N=C/c3ccco3)c(-c3cc(OC)c(OC)c(OC)c3)oc2c1`, the outcome with MDA-MB-231 [3], with MDA-MB-231 [4] and with MDA-MB-231 [5] was Active. Also, the IC50 in the experiment on MGC-803 turned out to be 6.05 µM; with MDA-MB-231 [1] it was 1.86 µM; in experiment [2], 0.91 µM; with SGC-7901, 5.72 µM; with Bcap37, 3.11 µM. Moreover, the Activity in the experiment with MDA-MB-231 [6] was found to be 44.3%; with MDA-MB-231 [7], 28.4%; in the experiment with MDA-MB-231 [8] it was 27.4%.
In the case of `COc1cc(OC)c2c(=O)c(OCC(=O)N/N=C/c3sccc3C)c(-c3cc(OC)c(OC)c(OC)c3)oc2c1`, the IC50 with MGC-803 stood at 7.74 µM; in the experiment with MDA-MB-231 [1], 4.47 µM; with SGC-7901, 10.2 µM; in the experiment with Bcap37 it was 8.35 µM.
For the molecule `COc1cc(OC)c2c(=O)c(OCC(=O)N/N=C/c3ccccn3)c(-c3cc(OC)c(OC)c(OC)c3)oc2c1`, the IC50 stood at 15.3 µM in the experiment with MGC-803, 9.89 µM in the experiment with MDA-MB-231 [1], 16.2 µM with SGC-7901 and 18.8 µM in the experiment on Bcap37.
Regarding `COc1cc(OC)c2c(=O)c(OCCCN3CCCCC3)c(-c3cc(OC)c(OC)c(OC)c3)oc2c1`, the IC50 with MGC-803 came out at 10 µM; in the experiment on MDA-MB-231 [1], 2.16 µM; in experiment [2], 3.07 µM; in the experiment with SGC-7901, 16.5 µM; in the experiment with Bcap37, 2.96 µM.
Take `CCN(CC)CCCOc1c(-c2cc(OC)c(OC)c(OC)c2)oc2cc(OC)cc(OC)c2c1=O`: the IC50 amounted to 40.2 µM in the experiment on MGC-803, 35.7 µM in experiment [2], 56.9 µM in the experiment on SGC-7901 and 43 µM in the experiment on Bcap37.
In experiment [2], `C/C(=C\C(=O)Nc1ccccc1C(=O)O)c1ccc2ccccc2c1` yielded an IC50 of 0.17 µM.
On to `COc1cc(OC)c2c(=O)c(OCC(=O)N/N=C/c3ccccc3F)c(-c3cc(OC)c(OC)c(OC)c3)oc2c1`, for which the IC50 was determined as 2.78 µM with MGC-803; 3.4 µM with MDA-MB-231 [1]; 1.82 µM in experiment [2]; 7.72 µM in the experiment with SGC-7901; 4.09 µM with Bcap37.
Regarding `COc1cccc2c1C(=O)c1c(O)c3c(c(O)c1C2=O)C[C@@](O)(C(=O)CO)C[C@@H]3O[C@H]1C[C@H](N)[C@H](O)[C@H](C)O1` [DOXORUBICIN], the IC50 with MGC-803 came to 3.22 µM; with MDA-MB-231 [1], 2.01 µM; in the experiment on SGC-7901, 3.5 µM; in the experiment with Bcap37, 2.87 µM. The outcome in the experiment with MDA-MB-231 [9] was Active.
Consider `CC[n+]1c(-c2ccccc2)c2cc(N)ccc2c2ccc(N)cc21` [HOMIDIUM BROMIDE], for which the IC50 in experiment [2] was determined as 2.33 µM.
